RanGTP-Imp inh: disruptors of Ran-importin-beta complex formation – biochemical, FRET, CFP-Ran, YFP-importin-beta, homogeneous, primary screen | inhibition, % (no concentration beside the values) | actives 1.1% (n = 300,000) | AID 2216 | cell-free CFP-Ran/YFP-importin-beta FRET ratio;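 active = more than half of the replicate wells show a fall in the fluorescence ratio signal beyond about 16%, limit read from the data, passing the limit was not always enough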;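 note: 0% = DMSO wells and 100% = Ran loaded with GDP instead of GTP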
Runt-CBFb FRET: Runt domain-CBFb interaction inhibition; Q01196+Q13951; Cerulean-Runt/Venus-CBFb FRET ratio 530/480, 1 h; inhibition, % at 20 µM; actives 0.46% (n = 220,000);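 active = inhibition over about 50% at 20 µM in the single-dose screen, limit read from the data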;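 note: 0% = DMSO wells and 100% = excess unlabeled CBFb competitor control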
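Reagent – Venus-CBFb binding partner, 100 nM · Assay system – Cerulean-tagged RUNX1 Runt domain (FRET donor) fusion protein · Input – 100 nM per protein · Incubation – two 1 h room-temperature incubations shielded from light · Measured by – FRET fluorescence · Medium – Tris buffer pH 7.5 with salts and BSA · Benchmarks – unlabeled CBFb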
Hck Nef HTS: inhibitors of human Hck kinase activated by Nef; P08631; Recombinant Hck-YEEI plus Nef, Z-Lyte FRET kinase assay; inhibition, % at 20 µM; actives 0.68% (n = 220,000);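 active = Hck-Nef kinase inhibition above about 50%, limit read from the data; inactive = inhibition below that limit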;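 note: 0% = DMSO with Hck plus Nef and 100% = Hck alone without Nef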
Target sequence (P08631 whole entry, looked up): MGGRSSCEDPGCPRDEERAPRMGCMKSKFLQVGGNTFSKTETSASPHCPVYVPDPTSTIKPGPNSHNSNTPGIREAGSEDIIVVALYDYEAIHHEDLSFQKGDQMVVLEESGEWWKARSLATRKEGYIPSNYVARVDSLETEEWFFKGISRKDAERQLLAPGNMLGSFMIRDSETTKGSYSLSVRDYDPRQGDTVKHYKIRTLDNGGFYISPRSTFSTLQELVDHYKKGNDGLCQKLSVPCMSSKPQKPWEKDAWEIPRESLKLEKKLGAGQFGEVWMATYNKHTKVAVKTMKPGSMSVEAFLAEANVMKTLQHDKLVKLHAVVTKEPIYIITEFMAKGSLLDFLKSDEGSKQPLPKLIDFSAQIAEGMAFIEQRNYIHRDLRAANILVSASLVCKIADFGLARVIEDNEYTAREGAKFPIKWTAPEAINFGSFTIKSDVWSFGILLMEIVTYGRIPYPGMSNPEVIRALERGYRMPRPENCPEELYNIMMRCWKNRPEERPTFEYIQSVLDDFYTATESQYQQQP
TbHK1 inh: T. brucei hexokinase 1 inhibition | recombinant TbHK1, G6PDH-coupled NADH A340 | actives 0.11% (n = 220,000) | inhibition, % at 10 µM;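 active = inhibition of 50% or more in the single-dose primary screen; inactive = inhibition below 50%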
Runt-SMMHC FRET: inhibitors of human RUNX1 Runt domain binding to CBFb-SMMHC | actives 0.74% (n = 220,000) | inhibition, % at 20 µM | Cerulean-Runt/Venus-CBFb-SMMHC FRET ratio 530/480, 1 h;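 active = mean inhibition across duplicate retests at 20 µM reaching about 50%, limit read from the data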;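 note: 0% = DMSO wells and 100% = wells with excess untagged CBFb-SMMHC; inhibitors lower the FRET ratio by blocking Runt binding to CBFb-SMMHC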
Active calls of the source: *; ? = inconclusive; / = no result shown. Most compounds without a hit are left out; they make up all but 1.9% or so of the library.

SMILES	RanGTP-Imp inh	Runt-CBFb FRET	Hck Nef HTS	TbHK1 inh	Runt-SMMHC FRET
COCCNC(=O)C(C#N)c1nc2ccccc2nc1N1CCCCCC1 (centres undefined)	72*	44	1	-10	51*
O=C(c1ccc([N+](=O)[O-])cc1)c1cc2ccc(O)cc2oc1=O	2	/	/	/	/
Cc1ccc(CNc2ccc3c(c2)ncn3C(C)(C)C)cc1	36*	7	15	4	43
CCOC(=O)N1CCN(S(=O)(=O)c2ccc(C(=O)Nc3sc4c(c3C(=O)OC)CCN(C)C4)cc2)CC1	9	/	/	/	/
O=C(c1nc2n(n1)C(c1ccc(Cl)cc1)C=C(c1ccccc1)N2)N1CCOCC1 (centres undefined)	-67	-16	-24	-3	62*
O=C(N/N=C/c1ccc2c(c1)OCO2)C1COc2ccccc2O1 (centres undefined)	-3	-1	1	-8	-2
CN(C)S(=O)(=O)c1ccc(C(=O)N2CCN(S(=O)(=O)c3cccs3)CC2)cc1	4	0	24	-5	-2
COc1ccc(CCn2c(O)cc3nn(-c4nc5ccccc5s4)c(=O)c-3c2C)cc1	5	-3	68*	-4	-16
CCN(C(=O)c1cccc(S(=O)(=O)N2CCCCC2)c1)C1CCS(=O)(=O)C1 (centres undefined)	-5	/	/	/	/
CCCCCn1c(=N)c(S(=O)(=O)c2ccc(Cl)cc2)cc2c(=O)n3cccc(C)c3nc21	67*	/	/	/	/
Fc1ccc(-c2cc(C(F)(F)F)n3ncnc3n2)cc1	3	2	20	-17	1
CC1=Nc2ccccc2/C1=C/c1sc(=N)n(-c2nccs2)c1O	23*	-42	1	-2	-112
Cc1ccc(CNC(=O)c2cc3c(=O)n4cccc(C)c4nc3n(CC3CCCO3)c2=N)cc1 (centres undefined)	/	17	/	/	42
CCOC(=O)c1c(C)[nH]c(C(=O)CN2CC(C)OC(C)C2)c1C (centres undefined)	29*	-4	-1	1	-1
CCOC(=O)c1cc2c(ccc3ccccc32)oc1=O	?	85*	23	-10	92*
CC(C)CC(C(=O)NC1CCCCC1)N(Cc1ccccc1)C(=O)c1snc(C(N)=O)c1N (centres undefined)	1	/	/	/	/
Cc1ccn(CCC(=O)NC2CC(C)(C)Cc3c2cnn3-c2ccccc2C)n1 (centres undefined)	1	/	/	/	/
O=C(O)c1ccc(Nc2c3ccccc3nc3ccccc23)cc1	20*	/	/	/	/
Cc1cccc(S(=O)(=O)c2c(N)n(Cc3ccco3)c3nc4ccccc4nc23)c1	18*	20	23	-12	/
O=C(O)c1ccc(CN2C(=O)c3ccc(C(=O)O)cc3C2=O)cc1	1	/	/	/	/
COCCCNc1nc2c(c(=O)n(Cc3ccc(F)cc3)c(=O)n2C)n1C	1	/	/	/	/
FC(F)Oc1ccc(NC(=S)N2CCc3ccccc32)cc1	-4	8	26	-2	4
Nc1cc(-c2ccccc2)nn1Cc1ccccc1	32*	-1	-16	10	-2
O=C(O)CCC(=O)N1CCC(n2nnc3cc(C(F)(F)F)ccc32)CC1	6	0	27	-1	0
CC1=C(C(=O)OCCOC(C)C)C(c2cccnc2)C2=C(CCCC2=O)N1 (centres undefined)	2	25	13	-8	46
SMILES	RanGTP-Imp inh	Runt-CBFb FRET	Hck Nef HTS	TbHK1 inh	Runt-SMMHC FRET
CSc1cccc(NC(=O)C2CCCN(S(=O)(=O)c3cccs3)C2)c1 (centres undefined)	3	/	/	/	/
O=C(NCc1ccco1)/C(=C/c1ccc(Br)cc1)NC(=O)c1ccco1	23*	/	/	/	/
O=C(CCC(=O)N1CCOc2ccccc21)NCCc1ccccc1	-6	/	/	/	/
O=C(NCc1cccc(Cl)c1)c1ccc2nc[nH]c2c1	4	-1	0	4	1
O=C(c1cc2c(=O)n3ccccc3nc2s1)N1CCN(Cc2ccc3c(c2)OCO3)CC1	-2	26	32	-17	33
CN(C)/C=C(\C=O)c1ccc(Cl)cc1Cl	2	3	21	0	-1
COC(=O)C1=CN(CC2CCCO2)C=C(C(=O)OC)C1c1ccsc1 (centres undefined)	11	88*	49	-12	134*
Cc1c(NS(=O)(=O)c2cccs2)cccc1-c1nc2cccnc2s1	-4	-1	6	1	-2
CCOCCCn1c(=NC(C)=O)c(C(=O)OCC)cc2c(=O)n3ccccc3nc21	77*	52*	119*	-9	63*
O=C(NCCc1ccc2c(c1)OCCO2)c1ccc(F)cc1	5	1	5	1	-3
O=C(NNS(=O)(=O)c1ccccc1)c1ccc([N+](=O)[O-])cc1	-5	/	/	/	/
CC(/C=C1\SC(=S)N(NS(=O)(=O)c2ccccc2)C1=O)=C\c1ccccc1	?	-1	74*	0	-9
COCC(C)OC(=O)C(C#N)c1nc2ccccc2nc1N1CCN(Cc2ccccc2)CC1 (centres undefined)	7	44	2	-11	72*
Cc1cccn2c(=O)c3cc(C(=O)NCCc4ccccc4)c(=N)n(CCCn4ccnc4)c3nc12	178*	9	61*	-11	82*
c1ccc2c(Nc3nncs3)c3ccccc3nc2c1	59*	9	26	-5	17
COc1ccc(C(=O)c2sc3nc(-c4ccc(OC)cc4)ccc3c2N)cc1	23*	-6	0	-8	-3
O=C1c2ccccc2C(=O)N1CCc1csc(NNc2nc(CCN3C(=O)c4ccccc4C3=O)cs2)n1	3	/	69*	1	4
C=CCc1ccc(OCc2ccc(C(=O)Nc3ccc(NC(C)=O)cc3)o2)c(OC)c1	-2	/	/	/	/
N=c1c(S(=O)(=O)c2ccccc2)cc2c(=O)n3ccccc3nc2n1Cc1cccnc1	122*	/	/	/	/
CCc1ccc(N(CC(=O)NCc2ccco2)C(=O)CCC(=O)Nc2nccs2)cc1	-5	/	/	/	/
N=c1c(C(=O)NCC2CCCO2)cc2c(=O)n3ccccc3nc2n1Cc1ccc(Cl)cc1 (centres undefined)	180*	/	/	/	/
Cc1ccc2c(c1)nnn2C1CCN(CC(=O)Nc2ccccc2N2CCOCC2)CC1	4	84*	-1	-4	2
CCOc1ccccc1/C=N/NC(=O)c1cccc(S(=O)(=O)N2CCOCC2)c1	-2	-1	30	-19	-4
CCOC(=O)c1cc(C#N)c(SCC(=O)c2cc(C#N)c(SC)nc2C)[nH]c1=O	60*	16	1	-8	36
CCCN1Cc2cccc(C(=O)NCCc3cccc(C)c3)c2C1=O	-2	/	/	/	/
Cc1ccc(NC(=O)C(C)OC(=O)Cn2[nH]c(=O)c3ccccc3c2=O)cc1 (centres undefined)	4	/	/	/	/
CCOc1ccc(S(=O)(=O)N(C)c2ccc(OCC(=O)NCc3ccc(C(=O)OC)cc3)cc2)cc1	-2	-5	4	-2	-5

Compound activity as filed in PubChem BioAssay.
